Laboratory results taken from ChEMBL document CHEMBL2331229, “Extracellular signal-regulated kinases (ERK) inhibitors from Aristolochia yunnanensis” (J Nat Prod, 2013).
Calls of active or inactive are those of the source. No cut-off for these calls is given here.

Legend:
[1] = biological target: c-Jun N-terminal kinase, JNK (Homo sapiens) (UniProt P45983+P53779+P45984); assay: Inhibition of JNK phosphorylation in human HeLa cells at 20 uM after 3 hrs by Western blotting analysis; assay type: cell-based
In short: (§1)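 HeLa cells exposed to 20 μM compound for 3 h. Lysed in Tris pH 7.4/NaCl/NP-40/deoxycholate/SDS buffer with protease and phosphatase inhibitors, protein by BCA. Then 20 μg protein on 8–10% SDS-PAGE, transferred to nitrocellulose and blocked with 5% milk. Primary antibodies overnight at 4 °C, detection by chemiluminescence. Phospho-ERK1/2, -JNK and -p38 quantified by densitometry (n = 3, ANOVA).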

[2] = biological target: MAP kinase p38 (Homo sapiens) (UniProt O15264+Q15759+Q16539+P53778); assay: Inhibition of p38 phosphorylation in human HeLa cells at 20 uM after 3 hrs by Western blotting analysis; assay type: cell-based; in short: as §1
[3] = biological target: T1, Mitogen-activated protein kinase; ERK1/ERK2 (Homo sapiens) (UniProt P27361+P28482); assay: Inhibition of ERK1/2 phosphorylation in human HeLa cells at 20 uM after 3 hrs by Western blotting analysis; assay type: cell-based; in short: as §1
HeLa = assay: Cytotoxicity against human HeLa cells assessed as decrease in cell viability at 50 uM after 48 hrs by WST-8-based colorimetric assay; assay type: functional
In short: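 HeLa cells in 96-well plates given 50 μM compound for 48 h. Viability read with CCK-8: phenol red-free DMEM containing 10% WST-8 added, 1 h at 37 °C, then OD at 450 nm. Computed from the mean of three wells (n = 3, ANOVA).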

[4] = biological target: T1, Mitogen-activated protein kinase; ERK1/ERK2 (Homo sapiens); assay: Inhibition of ERK1/2 phosphorylation in human HeLa cells after 3 hrs by Western blotting analysis; assay type: cell-based
In short: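 HeLa cells exposed to compound at indicated concentrations (2.5 to 40 μM range) for 3 h, with PD98059 as positive control. Lysate protein (20 μg) was run on SDS-PAGE and Western blotted for phospho-ERK1/2. Blots were quantified by densitometry (n = 3, ANOVA).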

T1 sequence (P27361 whole entry, looked up): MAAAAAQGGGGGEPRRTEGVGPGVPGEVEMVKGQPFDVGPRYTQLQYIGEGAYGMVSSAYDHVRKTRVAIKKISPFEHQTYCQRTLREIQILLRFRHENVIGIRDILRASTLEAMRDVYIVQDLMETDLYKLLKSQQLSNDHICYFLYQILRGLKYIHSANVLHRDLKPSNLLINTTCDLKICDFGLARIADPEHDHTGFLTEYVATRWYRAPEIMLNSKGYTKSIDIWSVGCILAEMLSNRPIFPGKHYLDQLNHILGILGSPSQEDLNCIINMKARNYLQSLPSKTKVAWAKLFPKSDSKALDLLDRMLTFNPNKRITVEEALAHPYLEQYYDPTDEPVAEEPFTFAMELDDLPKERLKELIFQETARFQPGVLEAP
T1 sequence (P28482 whole entry, looked up): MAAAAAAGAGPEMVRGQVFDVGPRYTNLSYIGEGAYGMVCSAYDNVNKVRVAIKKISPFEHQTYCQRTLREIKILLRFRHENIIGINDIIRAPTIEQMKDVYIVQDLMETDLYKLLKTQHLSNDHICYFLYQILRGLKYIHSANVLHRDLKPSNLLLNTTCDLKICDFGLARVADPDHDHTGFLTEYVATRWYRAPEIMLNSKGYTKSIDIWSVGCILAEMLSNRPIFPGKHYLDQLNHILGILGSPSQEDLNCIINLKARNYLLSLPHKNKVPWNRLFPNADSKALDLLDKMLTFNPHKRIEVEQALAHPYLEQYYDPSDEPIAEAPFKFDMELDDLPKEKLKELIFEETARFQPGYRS

SMILES	inhibition [1]	inhibition [2]	inhibition [3]	inhibition [4]	Activity (HeLa)
COC(=O)[C@]1(C)[C@@H]2/C=C(/C=O)CC/C=C(\C)CC[C@H]21	–	–	–	–	Active
C=C(C)[C@H]1C/C=C(\C)[C@@H](O)CCC2=C[C@H]1OC2=O	–	–	–	–	Active
C=C(C)[C@H]1CC/C(C)=C/CCC2=C[C@H]1OC2=O	inactive	inactive	Active	–	–
COc1cccc(-c2cc(=O)c3ccccc3o2)c1N	–	–	Active	–	–
C/C1=C\CC/C(C=O)=C\[C@@H]2[C@@H](CC1)[C@]2(C)CO	–	–	–	–	Active
CC(=O)O[C@H]1/C=C(\C=O)CC/C=C(\C)CC/C=C(\C)C1	–	–	–	–	Active
C/C1=C\CCC2=CC(O)(C/C(C)=C/CC1)OC2=O (racemic)	inactive	inactive	Active	–	inactive
C/C1=C\CCC2=C[C@H](C/C(C)=C/CC1)OC2=O	inactive	inactive	–	Dose-dependent effect	–

Now from value to compound, other results behind:

inhibition [1]	inhibition [2]	inhibition [3]	inhibition [4]	SMILES	Activity (HeLa)
inactive	inactive	Active	–	C=C(C)[C@H]1CCC(=C)[C@@H](O)CCC2=C[C@H]1OC2=O	–
inactive	inactive	Active	–	C/C1=C\CC/C(C=O)=C\[C@@H]2[C@@H](CC1)C2(C)C	–
inactive	inactive	Active	–	CC1(C)[C@@H]2CC[C@@]3(C)O[C@@H]3CC/C(C=O)=C\[C@@H]21	–
inactive	inactive	–	Dose-dependent effect	C[C@@H]1CC(=O)C=C2CC[C@@H]3[C@@H](C3(C)C)[C@]21C	–
inactive	inactive	Active	–	C=C(C)[C@H]1CC[C@]2(C)[C@@H]([N+](=O)[O-])CC[C@@]23C(=O)O[C@@H]1[C@@H]3O	–
inactive	inactive	Active	–	CC(=O)OC[C@]1(C)[C@@H]2/C=C(/C=O)CC/C=C(\C)CC[C@H]21	–
inactive	inactive	Active	–	C/C1=C\CC/C(C=O)=C\[C@H]2[C@@H](C[C@H]1O)C2(C)C	–
